According to ChEMBL document CHEMBL1148107, “Phomadecalins A-D and phomapentenone A: new bioactive metabolites from Phoma sp. NRRL 25697, a fungal colonist of Hypoxylon stromata” (2002):
Active and inactive are the calls of the source. The calls are words filed in the database; no cut-off is given here.

Columns and labels:
Bacillus subtilis = test: Antimicrobial activity against Bacillus subtilis ATCC 6051 at 200 ug/disk; type: functional; settings: read-out: IZ
Outline: (§1)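 Standard disk diffusion assay with 200 µg of compound applied per disk. Activity was read as the diameter (mm) of the zone of growth inhibition around the disk.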

Staphylococcus aureus = test: Antimicrobial activity against Staphylococcus aureus ATCC 29213 at 200 ug/disk; type: functional; settings: read-out: IZ; outline: as §1
Candida albicans = test: Antimicrobial activity against Candida albicans ATCC 90029 at 200 ug/disk; type: functional, organism-based; outline: as §1

Compound: C=C(CO)[C@@]12O[C@@H]1[C@@]1(C)C(=C[C@H]2O)C=CC[C@@H]1C [PHOMADECALIN A]
- zone of inhibition at 200 µg/disc (Bacillus subtilis): 18 mm
- zone of inhibition at 200 µg/disc (Staphylococcus aureus): 10 mm
- Activity (Candida albicans): inactive

Compound: C=C(COC(C)=O)[C@@]12O[C@@H]1[C@@]1(C)C(=C[C@H]2O)C=C[C@@H](O)[C@@H]1C [PHOMADECALIN B]
- zone of inhibition at 200 µg/disc (Bacillus subtilis): 10 mm
- zone of inhibition at 200 µg/disc (Staphylococcus aureus): 8 mm
- Activity (Candida albicans): inactive

Compound: C=C(CO)[C@@]12O[C@@H]1[C@@]1(C)C(=C[C@H]2O)C=CC(=O)[C@@H]1C [PHOMADECALIN C]
- zone of inhibition at 200 µg/disc (Bacillus subtilis): 12 mm

Compound: C=C(CO)[C@@]12O[C@@H]1[C@@]1(C)C(=C[C@H]2O)C=C[C@@H](O)[C@@H]1C [PHOMADECALIN D]
- zone of inhibition at 200 µg/disc (Bacillus subtilis): 9 mm
- zone of inhibition at 200 µg/disc (Staphylococcus aureus): 8 mm
- Activity (Candida albicans): inactive
